Results as given in ChEMBL document CHEMBL2203175, “Discovery and optimization of sulfonyl acrylonitriles as selective, covalent inhibitors of protein phosphatase methylesterase-1” (J Med Chem, 2011).
The source made the active and inactive calls. No cut-off for these calls is given here.

Experiments:
Format in all cases: cell-based
Details in all cases: HEK-293T
[1] = target: Fatty acid synthase (Homo sapiens) (UniProt P49327); test: Inhibition of FASN binding to FP-biotin in [12C][14N]-lysine, arginine and [13C6][15N2]-lysine, arginine labeled HEK293T cells at 20 uM after 1 hr by isotopic activity-based protein profiling-MudPIT assay
In short: (§1)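 SILAC HEK 293T: light cells (12C14N-Lys/Arg) treated with compound, heavy cells (13C6 15N2-Lys/Arg) with DMSO, 1 h at 37 °C. Proteomes were mixed 1:1 (0.5 mg each) and labeled with FP-biotin (5 μM, 1 h, 25 °C), then streptavidin-enriched, digested on bead with trypsin, and run by MudPIT. Light/heavy ratios were normalized to a DMSO/DMSO control. Only SHs with ≥2 quantifiable peptides were kept; mean ± SEM across peptides.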

[2] = target: Lysosomal protective protein (Homo sapiens) (UniProt P10619); test: Inhibition of CTSA binding to FP-biotin in [12C][14N]-lysine, arginine and [13C6][15N2]-lysine, arginine labeled HEK293T cells at 20 uM after 1 hr by isotopic activity-based protein profiling-MudPIT assay; in short: as §1
[3] = target: Monoacylglycerol lipase ABHD6 (Homo sapiens) (UniProt Q9BV23); test: Inhibition of ABHD6 binding to FP-biotin in [12C][14N]-lysine, arginine and [13C6][15N2]-lysine, arginine labeled HEK293T cells at 20 uM after 1 hr by isotopic activity-based protein profiling-MudPIT assay; in short: as §1
[4] = target: Acyl-coenzyme A thioesterase 2, mitochondrial (Homo sapiens) (UniProt P49753); test: Inhibition of ACOT2 binding to FP-biotin in [12C][14N]-lysine, arginine and [13C6][15N2]-lysine, arginine labeled HEK293T cells at 20 uM after 1 hr by isotopic activity-based protein profiling-MudPIT assay; in short: as §1
Sequence of Acyl-coenzyme A thioesterase 2, mitochondrial (Homo sapiens) (P49753 whole entry): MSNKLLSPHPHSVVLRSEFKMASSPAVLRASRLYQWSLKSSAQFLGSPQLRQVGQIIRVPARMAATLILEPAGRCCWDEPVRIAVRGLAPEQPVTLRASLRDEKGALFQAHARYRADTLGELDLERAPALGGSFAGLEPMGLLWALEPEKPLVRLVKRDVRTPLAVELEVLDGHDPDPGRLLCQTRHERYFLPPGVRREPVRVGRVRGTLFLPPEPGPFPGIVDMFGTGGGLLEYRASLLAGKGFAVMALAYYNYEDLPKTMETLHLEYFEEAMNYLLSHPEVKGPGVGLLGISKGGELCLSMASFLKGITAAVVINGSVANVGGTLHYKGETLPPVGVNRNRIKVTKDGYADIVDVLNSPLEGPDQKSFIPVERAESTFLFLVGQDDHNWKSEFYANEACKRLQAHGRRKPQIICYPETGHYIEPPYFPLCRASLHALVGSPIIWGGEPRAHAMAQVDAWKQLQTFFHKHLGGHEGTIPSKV

Sequence of Fatty acid synthase (Homo sapiens) (P49327 whole entry, looked up): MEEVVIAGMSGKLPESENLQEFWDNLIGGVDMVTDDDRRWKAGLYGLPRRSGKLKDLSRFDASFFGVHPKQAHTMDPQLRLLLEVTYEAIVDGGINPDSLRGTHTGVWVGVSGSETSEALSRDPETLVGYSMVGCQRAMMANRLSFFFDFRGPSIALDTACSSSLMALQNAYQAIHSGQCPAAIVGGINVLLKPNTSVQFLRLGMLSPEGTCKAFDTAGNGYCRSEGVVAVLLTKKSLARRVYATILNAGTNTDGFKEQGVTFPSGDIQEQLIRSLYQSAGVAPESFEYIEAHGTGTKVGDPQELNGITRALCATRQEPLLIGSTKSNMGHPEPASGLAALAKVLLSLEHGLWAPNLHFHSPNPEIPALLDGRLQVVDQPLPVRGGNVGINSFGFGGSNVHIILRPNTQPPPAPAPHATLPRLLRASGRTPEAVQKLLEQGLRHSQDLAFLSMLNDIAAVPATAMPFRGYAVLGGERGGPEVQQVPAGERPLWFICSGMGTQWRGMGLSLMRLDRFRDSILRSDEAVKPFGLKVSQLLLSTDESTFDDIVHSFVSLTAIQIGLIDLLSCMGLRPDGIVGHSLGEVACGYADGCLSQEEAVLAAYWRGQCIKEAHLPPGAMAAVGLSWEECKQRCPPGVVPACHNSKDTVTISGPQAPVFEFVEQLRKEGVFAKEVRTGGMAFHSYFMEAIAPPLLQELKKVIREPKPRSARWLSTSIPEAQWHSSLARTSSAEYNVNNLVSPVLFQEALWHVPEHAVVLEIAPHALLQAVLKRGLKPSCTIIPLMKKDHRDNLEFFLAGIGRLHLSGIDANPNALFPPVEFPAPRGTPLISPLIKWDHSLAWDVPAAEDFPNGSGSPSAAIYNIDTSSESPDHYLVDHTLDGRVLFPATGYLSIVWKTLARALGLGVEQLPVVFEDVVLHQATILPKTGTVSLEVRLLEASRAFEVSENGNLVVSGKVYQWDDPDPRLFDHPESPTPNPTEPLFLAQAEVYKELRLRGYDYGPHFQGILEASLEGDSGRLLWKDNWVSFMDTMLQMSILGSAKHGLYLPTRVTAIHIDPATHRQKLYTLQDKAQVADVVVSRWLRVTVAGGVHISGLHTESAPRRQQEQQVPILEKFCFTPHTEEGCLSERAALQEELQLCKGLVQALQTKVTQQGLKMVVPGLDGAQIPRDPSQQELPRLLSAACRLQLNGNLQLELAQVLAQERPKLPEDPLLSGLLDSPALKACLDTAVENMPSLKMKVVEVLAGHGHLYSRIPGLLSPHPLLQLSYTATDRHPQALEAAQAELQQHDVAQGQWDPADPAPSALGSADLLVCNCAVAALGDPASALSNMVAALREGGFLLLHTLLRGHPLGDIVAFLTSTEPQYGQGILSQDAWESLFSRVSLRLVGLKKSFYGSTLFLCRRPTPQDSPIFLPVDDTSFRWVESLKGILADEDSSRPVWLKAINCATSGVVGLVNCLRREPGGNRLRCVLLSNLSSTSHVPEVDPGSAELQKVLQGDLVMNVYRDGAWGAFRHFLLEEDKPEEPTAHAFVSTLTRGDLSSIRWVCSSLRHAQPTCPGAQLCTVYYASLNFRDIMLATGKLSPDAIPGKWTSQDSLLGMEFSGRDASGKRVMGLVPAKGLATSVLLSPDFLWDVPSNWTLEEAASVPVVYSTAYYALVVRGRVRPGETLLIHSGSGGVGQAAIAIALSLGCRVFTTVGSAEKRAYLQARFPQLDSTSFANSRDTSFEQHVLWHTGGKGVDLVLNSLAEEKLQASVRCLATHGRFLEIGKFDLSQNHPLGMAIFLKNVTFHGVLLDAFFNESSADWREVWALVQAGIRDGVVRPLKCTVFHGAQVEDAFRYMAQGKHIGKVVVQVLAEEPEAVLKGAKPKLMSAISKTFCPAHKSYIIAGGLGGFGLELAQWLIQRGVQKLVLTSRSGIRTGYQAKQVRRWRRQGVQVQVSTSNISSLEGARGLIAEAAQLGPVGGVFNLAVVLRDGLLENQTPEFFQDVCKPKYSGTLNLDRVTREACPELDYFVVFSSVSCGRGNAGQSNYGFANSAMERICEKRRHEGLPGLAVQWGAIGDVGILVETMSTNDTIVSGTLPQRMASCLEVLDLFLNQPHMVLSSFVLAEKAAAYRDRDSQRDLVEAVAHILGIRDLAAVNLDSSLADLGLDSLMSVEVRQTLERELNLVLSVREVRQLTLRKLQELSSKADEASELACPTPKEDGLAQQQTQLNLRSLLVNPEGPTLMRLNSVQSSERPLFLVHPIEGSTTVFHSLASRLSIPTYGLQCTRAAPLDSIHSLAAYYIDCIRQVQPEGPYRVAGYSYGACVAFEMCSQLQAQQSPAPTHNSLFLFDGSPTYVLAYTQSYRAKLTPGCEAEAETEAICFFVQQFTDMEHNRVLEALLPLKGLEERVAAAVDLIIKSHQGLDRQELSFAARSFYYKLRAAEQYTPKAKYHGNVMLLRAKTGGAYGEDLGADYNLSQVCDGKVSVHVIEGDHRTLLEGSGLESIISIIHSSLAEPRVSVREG
Sequence of Lysosomal protective protein (Homo sapiens) (P10619 29-326 limits assumed): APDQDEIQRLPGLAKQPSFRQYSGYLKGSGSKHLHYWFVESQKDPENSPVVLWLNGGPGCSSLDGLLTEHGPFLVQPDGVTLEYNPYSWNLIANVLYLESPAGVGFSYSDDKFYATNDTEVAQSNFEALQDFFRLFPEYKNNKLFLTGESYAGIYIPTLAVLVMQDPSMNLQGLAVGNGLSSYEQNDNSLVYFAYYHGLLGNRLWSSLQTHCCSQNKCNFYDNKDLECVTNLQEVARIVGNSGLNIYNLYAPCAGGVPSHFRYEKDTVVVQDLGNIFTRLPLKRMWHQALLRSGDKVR
Sequence of Lysosomal protective protein (Homo sapiens) (P10619 327-480 limits assumed): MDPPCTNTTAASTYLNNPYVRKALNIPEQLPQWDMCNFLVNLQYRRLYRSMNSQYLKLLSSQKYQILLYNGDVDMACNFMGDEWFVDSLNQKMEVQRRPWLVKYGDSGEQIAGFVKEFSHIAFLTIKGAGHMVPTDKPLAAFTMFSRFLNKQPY
Sequence of Monoacylglycerol lipase ABHD6 (Homo sapiens) (Q9BV23 whole entry): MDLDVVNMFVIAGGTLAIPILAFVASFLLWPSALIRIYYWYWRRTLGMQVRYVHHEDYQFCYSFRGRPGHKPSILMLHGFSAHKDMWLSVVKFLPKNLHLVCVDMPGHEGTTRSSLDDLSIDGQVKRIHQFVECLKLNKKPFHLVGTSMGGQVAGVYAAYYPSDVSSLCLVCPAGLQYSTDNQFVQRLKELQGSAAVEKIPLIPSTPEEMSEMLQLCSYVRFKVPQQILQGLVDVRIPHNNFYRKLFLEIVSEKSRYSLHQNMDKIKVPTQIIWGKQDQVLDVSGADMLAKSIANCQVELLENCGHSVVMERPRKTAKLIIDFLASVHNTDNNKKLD

inhibition [1]: inactive
inhibition [2]: inactive
inhibition [3]: inactive
inhibition [4]: inactive
Compound: N#C/C(=C\c1cccn1S(=O)(=O)c1cccc([N+](=O)[O-])c1)S(=O)(=O)c1ccc(F)cc1
